Data from ChEMBL document CHEMBL3046087, “Aminomethylphosphonic acid accumulation in plant species treated with glyphosate” (J Agric Food Chem, 2008).

How the values were obtained:
Glycine max [1] = experiment: Drug level in glyphosate-resistant Glycine max (soybean) assessed as AMPA level at growth inhibition I50 level rate measured 7 days post treatment; format: organism-based; details: in vivo, 168 h
Summary of the method: (§1)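 Greenhouse plants (28/22 °C, 13 h photoperiod) were sprayed with glyphosate at each species' I50 rate, with Tween 20-treated controls. Shoots were cut at 7 DAT and rinsed to remove surface herbicide. Pooled ground tissue (1 g) was water-extracted twice with sonication, acidified, and washed with methylene chloride. Extracts were derivatized with heptafluorobutanol/TFAA (90 °C, 1 h) and measured by GC-MS against derivatized standards, in duplicate.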

Desmanthus illinoensis [2] = experiment: Growth inhibition of Desmanthus illinoensis (Illinois bundleflower) measured 7 days post treatment; format: functional
[3] = system: Pueraria montana var. lobata; experiment: Growth inhibition of Pueraria montana var. lobata ( kudzu) measured 7 days post treatment; format: functional
[4] = Drug level in Vigna unguiculata (cowpea) at growth inhibition I50 level rate measured 7 days post treatment; format: organism-based; details: in vivo, read-out: Drug uptake; summary of the method: as §1
Desmanthus illinoensis [5] = experiment: Drug level in Desmanthus illinoensis (Illinois bundleflower) assessed as AMPA level at growth inhibition I50 level rate measured 7 days post treatment; format: organism-based; details: in vivo, 168 h; summary of the method: as §1
Zea mays [6] = experiment: Drug level in glyphosate-resistant Zea mays (maize) assessed as AMPA level at growth inhibition I50 level rate measured 7 days post treatment; format: organism-based; details: in vivo, 168 h, BLD = below limit of detection; summary of the method: as §1
Zea mays [7] = experiment: Growth inhibition of non glyphosate-resistant Zea mays (maize) measured 14 days post treatment
Zea mays [8] = experiment: Induction of shikimate accumulation in non glyphosate-resistant Zea mays (maize) at growth inhibition I50 level rate measured 7 days post treatment (reference value: 161 ug/g tissue); format: functional
[9] = Drug level in Sesbania herbacea at growth inhibition I50 level rate measured 7 days post treatment; format: organism-based; details: in vivo, read-out: Drug uptake; summary of the method: as §1
Abutilon theophrasti = experiment: Growth inhibition of Abutilon theophrasti (velvetleaf) measured 14 days post treatment
Senna obtusifolia [10] = experiment: Drug level in Senna obtusifolia (sicklepod) assessed as AMPA level at growth inhibition I50 level rate measured 7 days post treatment; format: organism-based; details: in vivo, 168 h; summary of the method: as §1
Senna obtusifolia [11] = experiment: Ratio of compound to AMPA level in Senna obtusifolia (sicklepod) at growth inhibition I50 level rate measured 7 days post treatment; format: organism-based; details: in vivo, 168 h
Summary of the method: (§2)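 Greenhouse plants (28/22 °C, 13 h photoperiod) were sprayed at each species' I50 rate with Tween 20 controls. Shoots were clipped 7 DAT and washed free of surface herbicide. Pooled ground tissue (1 g) was extracted twice with water under sonication. Extracts were derivatized with heptafluorobutanol/trifluoroacetic anhydride (90 °C, 1 h). Glyphosate and AMPA were quantified by GC-MS against derivatized standard curves, in duplicate.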

Senna occidentalis = experiment: Ratio of compound to AMPA level in Senna occidentalis (coffee senna) at growth inhibition I50 level rate measured 7 days post treatment; format: organism-based; details: in vivo, 168 h; summary of the method: as §2
[12] = Drug level in Desmanthus illinoensis (Illinois bundleflower) at growth inhibition I50 level rate measured 7 days post treatment; format: organism-based; details: in vivo, read-out: Drug uptake; summary of the method: as §1
Vigna unguiculata [13] = experiment: Growth inhibition of Vigna unguiculata (cowpea) measured 14 days post treatment
Erigeron canadensis [14] = experiment: Ratio of compound to AMPA level in Conyza canadensis (horseweed) at growth inhibition I50 level rate measured 7 days post treatment; format: organism-based; details: in vivo, 168 h; summary of the method: as §2
Erigeron canadensis [15] = experiment: Drug level in Conyza canadensis (horseweed) assessed as AMPA level at growth inhibition I50 level rate measured 7 days post treatment; format: organism-based; details: in vivo, 168 h; summary of the method: as §1
Vigna unguiculata [16] = experiment: Drug level in Vigna unguiculata (cowpea) assessed as AMPA level at growth inhibition I50 level rate measured 7 days post treatment; format: organism-based; details: in vivo, 168 h; summary of the method: as §1
[17] = system: Pueraria montana var. lobata; experiment: Drug level in Pueraria montana var. lobata ( kudzu) assessed as AMPA level at growth inhibition I50 level rate measured 7 days post treatment; format: organism-based; details: in vivo, 168 h; summary of the method: as §1
[18] = Drug level in non glyphosate-resistant Glycine max (soybean) at growth inhibition I50 level rate measured 7 days post treatment; format: organism-based; details: in vivo, read-out: Drug uptake; summary of the method: as §1
[19] = Drug level in Pueraria montana var. lobata ( kudzu) at growth inhibition I50 level rate measured 7 days post treatment; format: organism-based; details: in vivo, read-out: Drug uptake; summary of the method: as §1
[20] = Drug level in glyphosate-resistant Zea mays (maize) at growth inhibition I50 level rate measured 7 days post treatment; format: organism-based; details: in vivo, read-out: Drug uptake; summary of the method: as §1
Erigeron canadensis [21] = experiment: Growth inhibition of Conyza canadensis (horseweed) measured 7 days post treatment; format: functional
Senna obtusifolia [22] = experiment: Induction of shikimate accumulation in Senna obtusifolia (sicklepod) at growth inhibition I50 level rate measured 7 days post treatment (reference value: 348 ug/g tissue); format: functional
Summary of the method: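 Plants were sprayed in the greenhouse at each species' I50 rate, with Tween 20 controls. Shoots were harvested at 7 DAT and rinsed free of surface glyphosate. Shikimic acid was measured by HPLC on a C18 column after 0.45 µm filtration, with 100 µL injected, isocratic 98% H2O (pH 3.0)/2% MeOH, at 1 mL flow.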

Glycine max [23] = experiment: Drug level in non glyphosate-resistant Glycine max (soybean) assessed as AMPA level at growth inhibition I50 level rate measured 7 days post treatment; format: organism-based; details: in vivo, 168 h; summary of the method: as §1
[24] = Drug level in Abutilon theophrasti (velvetleaf) at growth inhibition I50 level rate measured 7 days post treatment; format: organism-based; details: in vivo, read-out: Drug uptake; summary of the method: as §1
Glycine max [25] = experiment: Ratio of compound to AMPA level in non glyphosate-resistant Glycine max (soybean) at growth inhibition I50 level rate measured 7 days post treatment; format: organism-based; details: in vivo, 168 h; summary of the method: as §2
[26] = system: Pueraria montana var. lobata; experiment: Ratio of compound to AMPA level in Pueraria montana var. lobata ( kudzu) at growth inhibition I50 level rate measured 7 days post treatment; format: organism-based; details: in vivo, 168 h; summary of the method: as §2
Glycine max [27] = experiment: Growth inhibition of non glyphosate-resistant Glycine max (soybean) measured 7 days post treatment; format: functional
Zea mays [28] = experiment: Growth inhibition of glyphosate-resistant Zea mays (maize) measured 7 days post treatment; format: functional

Which Drug uptake (Glycine max [1]) does the source give for `O=C(O)CNCP(=O)(O)O` [GLYPHOSATE] here?
Its Drug uptake is 119 ng/g.

What about the I50 (Desmanthus illinoensis [2]) of the same molecule?
The I50 was 272 gAi/ha.

What about the I50 [3] of the same molecule?
Its I50 is 77 gAi/ha.

And the concentration at 168 h [4]?
The concentration at 168 h was 26800 ng/g.

And the Drug uptake (Desmanthus illinoensis [5])?
Its Drug uptake is 1513 ng/g.

What about the Drug uptake (Zea mays [6]) of the same molecule?
The Drug uptake was “BLD”.

And the I50 (Zea mays [7])?
Its I50 is 93 gAi/ha.

And the Activity (Zea mays [8])?
Its Activity is 149 µg/g.

What about the concentration at 168 h [9] of the same molecule?
Its concentration at 168 h is 38600 ng/g.

What about the I50 (Abutilon theophrasti) of the same molecule?
The I50 was 122 gAi/ha.

And the Drug uptake (Senna obtusifolia [10])?
The Drug uptake was 1834 ng/g.

What about the Ratio (Senna obtusifolia [11]) of the same molecule?
The Ratio was 4.

And the Ratio (Senna occidentalis)?
The Ratio was 21.

And the concentration at 168 h [12]?
The concentration at 168 h was 3270 ng/g.

And the I50 (Vigna unguiculata [13])?
Its I50 is 201 gAi/ha.

And the Ratio (Erigeron canadensis [14])?
Its Ratio is 84.

And the Drug uptake (Erigeron canadensis [15])?
The Drug uptake was 314 ng/g.

And the Drug uptake (Vigna unguiculata [16])?
The Drug uptake was 4765 ng/g.

What about the Drug uptake [17] of the same molecule?
Its Drug uptake is 297 ng/g.

What about the concentration at 168 h [18] of the same molecule?
Its concentration at 168 h is 25000 ng/g.

And the concentration at 168 h [19]?
The concentration at 168 h was 5560 ng/g.

And the concentration at 168 h [20]?
The concentration at 168 h was 308 ng/g.

What about the I50 (Erigeron canadensis [21]) of the same molecule?
Its I50 is 170 gAi/ha.

And the Activity (Senna obtusifolia [22])?
The Activity was 1092 µg/g.

What about the Drug uptake (Glycine max [23]) of the same molecule?
Its Drug uptake is 668 ng/g.

And the concentration at 168 h [24]?
Its concentration at 168 h is 678 ng/g.

What about the Ratio (Glycine max [25]) of the same molecule?
The Ratio was 38.

And the Ratio [26]?
Its Ratio is 19.

What about the I50 (Glycine max [27]) of the same molecule?
The I50 was 250 gAi/ha.

And the I50 (Zea mays [28])?
The I50 was 93 gAi/ha.
